Experimental data pooled from the literature.
Compare with care: the assays were run in different laboratories.
RET V804M: Proto-oncogene tyrosine-protein kinase receptor Ret (RET, Homo sapiens, UniProt P07949, V804M)
RET M918T: Proto-oncogene tyrosine-protein kinase receptor Ret (RET, Homo sapiens, UniProt P07949, M918T)
RET V804L: Proto-oncogene tyrosine-protein kinase receptor Ret (RET, Homo sapiens, UniProt P07949, V804L)
RET: Proto-oncogene tyrosine-protein kinase receptor Ret (RET, Homo sapiens, UniProt P07949)

`O=C(Nc1c[nH]nc1C(=O)NC1CCNCC1)c1cc(F)cc(F)c1` gave a remaining binding of 99% (RET V804M; binding; competition with immobilised ligand; 1 µM).
`C[C@H]1CCN(c2nccc(-c3cnn4ncccc34)n2)C1` gave a remaining binding of 100% (RET M918T; binding; 1 µM).
`O=C(c1ccc(Nc2ncc(Cl)c(-c3cc4ccccc4s3)n2)cc1)N1CCC(N2CCCC2)CC1` gave a remaining binding of 37% (RET V804M; binding; competition with immobilised ligand; 1 µM).
`F[C@@H]1CCN(c2nccc(-c3cnn4ncccc34)n2)C1` gave a remaining binding of 100% (RET V804L; binding; 1 µM).
`CNC(=O)[C@@H]1CC[C@@H](n2c(-c3ccc4cnccc4c3)nc3ccc(C(=O)NCc4cccc(C(N)=O)c4)cc32)C1` gave a remaining binding of 98% (RET M918T; binding; competition with immobilised ligand; 1 µM).
`O=C(Nc1ccc(Oc2ccc(F)cc2)cc1)N1CCc2ncccc2[C@H]1c1ccc(F)cc1` gave a remaining binding of 100% (RET M918T; cell-free assay; competition with immobilised ligand; 1 µM).
For `COc1cnc(Nc2cccc(S(N)(=O)=O)c2)nc1N1CCN(c2ccccc2)C(=O)C1`, the remaining binding was 100% (RET M918T; binding; competition with immobilised ligand; 1 µM).
`Cc1noc([C@H]2C[C@@H](c3ccc(C(F)(F)F)cc3)CN(C(=O)N3CCS(=O)(=O)C3)C2)n1` gave a remaining binding of 100% (RET V804L; cell-free assay; competition with immobilised ligand; 1 µM).
For `COc1ccnn2ncc(-c3ccnc(N(C)C)n3)c12`, the remaining binding was 100% (RET M918T; binding; 1 µM).
The remaining binding of `COc1ncc2cc3ccccc3nc2c1C#N` is reported as 96% (RET; cell-free assay; competition with immobilised ligand; 5 µM).
`COc1cc(-c2cn(C3CCc4c(F)cccc4N(CC(F)(F)F)C3=O)nn2)ccc1-n1cnc(C)c1` (centres unmarked) gave a remaining binding of 88% (RET V804M; cell-free assay; competition with immobilised ligand; 1 µM).
For `N[C@H]1CCN(c2nccc(-c3cnn4ncccc34)n2)C1`, the remaining binding was 100% (RET V804M; binding; 1 µM).
For `CN(C)CC#Cc1ccc(OCCCc2sc(N3CCc4cccc(C(=O)Nc5nc6ccccc6s5)c4C3)nc2C(=O)O)c(F)c1`, the remaining binding was 100% (RET; cell-free assay; competition with immobilised ligand; 1 µM).
With `Cc1cnc(Nc2ccc(C(=O)N3CCC(N4CCCC4)CC3)cc2)nc1-c1cc2ccccc2s1` the remaining binding was 25% (RET V804M; binding; competition with immobilised ligand; 1 µM).
`CCN1CCN(Cc2ccc(C(=O)Nc3ccc(C)c(Oc4ccc5c(c4)CC(=O)N5)c3)cc2C(F)(F)F)CC1` gave a remaining binding of 67% (RET V804M; binding; competition with immobilised ligand; 1 µM).
For `CCC(=O)N[C@H]1CC[C@@H](C(=O)N(C)c2ccc(-c3nc4ccccc4o3)cc2)C1`, the remaining binding was 100% (RET V804M; cell-free assay; competition with immobilised ligand; 1 µM).
The remaining binding of `CN(C)c1ncc(F)c(-c2cnn3ncccc23)n1` is reported as 100% (RET V804M; binding; 1 µM).
For `FC(F)(F)c1ccc2c(c1)nc(-c1cccnc1)n2C1CC1`, the remaining binding was 81% (RET V804L; cell-free assay; competition with immobilised ligand; 1 µM).
`O=C(c1ccc(Nc2ncc(Cl)c(-c3ccc(Cl)s3)n2)cc1)N1CCC(N2CCCC2)CC1` gave a remaining binding of 12% (RET V804M; binding; competition with immobilised ligand; 1 µM).
`Cc1cnn2ncc(-c3ccnc(N(C)C)n3)c2c1` has a remaining binding of 100% (RET V804L; binding; 1 µM).
